# Screening results (PubChem BioAssay)
# In the library only some 2.3% were active in any assay of this set; here they are far more common.
# MEKK3 PB1 HTS – modulators of MEKK3-MEK5 PB1 binding, primary screen, biochemical, wildtype MEKK3, multiplex bead flow cytometry, Alexa488-MEK5; Mitogen-activated protein kinase kinase kinase 3 (Homo sapiens), Q99759; bead-based flow cytometry, Alexa488-MEK5 binding to MEKK3; actives lie on both sides; 0 = blocked by unlabeled MEK5, 100 = vehicle; binding response (% of control), % at 10 µM; 290,000 compounds, 1.4% hits; AID 1529, 2009;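 active means binding response more than 3 SD above or below the average of its plate-row segment, actives on both sides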;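 further: Alexa488 bead fluorescence after subtracting the streptavidin-only scavenger bead signal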
# Target sequence (Q99759 whole entry, looked up): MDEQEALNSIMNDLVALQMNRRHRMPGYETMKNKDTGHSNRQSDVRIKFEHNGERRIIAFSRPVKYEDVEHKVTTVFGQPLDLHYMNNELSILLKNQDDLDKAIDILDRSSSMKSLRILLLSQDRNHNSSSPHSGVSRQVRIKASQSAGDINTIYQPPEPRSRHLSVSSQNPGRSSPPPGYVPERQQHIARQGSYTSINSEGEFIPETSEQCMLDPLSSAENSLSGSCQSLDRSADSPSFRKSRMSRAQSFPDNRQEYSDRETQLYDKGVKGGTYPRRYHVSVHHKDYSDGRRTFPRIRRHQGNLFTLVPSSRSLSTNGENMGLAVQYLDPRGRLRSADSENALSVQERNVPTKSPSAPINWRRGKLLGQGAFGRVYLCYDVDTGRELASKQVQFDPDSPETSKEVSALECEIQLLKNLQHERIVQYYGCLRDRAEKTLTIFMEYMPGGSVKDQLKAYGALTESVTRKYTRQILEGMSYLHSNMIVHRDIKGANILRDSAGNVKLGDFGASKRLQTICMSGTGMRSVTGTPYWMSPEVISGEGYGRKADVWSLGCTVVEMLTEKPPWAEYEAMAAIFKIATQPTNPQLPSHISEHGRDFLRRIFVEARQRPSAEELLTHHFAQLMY
# MEKK2 mut-MEK5 – MEK5 binding signal on mutant MEKK2 PB1, primary screen, biochemical, multiplex bead flow cytometry, Alexa488-MEK5; Alexa488-MEK5 binding to MEKK2 mutant; percent response, % at 10 µM; 290,000 compounds, 0.35% hits; AID 1530, 2009; in the data active means percent response above about 24%, passing the limit was not always enough
# Arrestin-AP2 inh – inhibitors of beta-arrestin/AP2 binding, primary screen, biochemical, GPCR trafficking, flow cytometry; beta-arrestin 1 C-terminal peptide binding to AP2 beta2-adaptin appendage (human); FITC-arrestin peptide / GST-AP2 beads; AP2 beta2 appendage carries R879A mutation; inhibition, % at 10 µM; 340,000 compounds, 0.31% hits; AID 504490, 2011;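 active means inhibition above a set limit, near 3 SD of compounds lacking own fluorescence, cut at about 54% in these data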;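 further: plate controls were DMSO wells for no effect and 5 µM unlabelled arrestin peptide for full effect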
#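 Measured by: flow cytometry, FL1 (488/535 nm); Material: AP2 appendage R879A on GSH beads; Evaluation: percent response; Timing: pre-incubation 12 min, peptide binding 1 h, room temperature; Also added: 50 nM FITC-arrestin peptide; Medium: PBS with 0.05% Tween 20 and 0.1% BSA.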
# MEKK2wt PB1 HTS – modulators of MEK5 binding to wildtype MEKK2, primary screen, biochemical, multiplex bead flow cytometry, Alexa488-MEK5. Alexa488-MEK5 binding to MEKK2 WT; actives lie on both sides. binding response (% of control), % at 10 µM. 290,000 compounds, 1.1% hits; in the data active means binding response below about 67% or above about 130%
# MEKK2wt confirm – modulators of MEK5 binding to wildtype MEKK2, confirmation, biochemical, single concentration, multiplex bead flow cytometry. binding response (% of control), % at 10 µM. shares compounds with MEKK3 PB1 HTS. Alexa488-MEK5 binding to MEKK2 WT; actives lie on both sides. 5,900 compounds, 2.4% hits. AID 1892, 2009; in the data active means binding response below about 16% or above about 210%; inactive means in between
# MEKK2mut confirm – mutant MEKK2 PB1-MEK5 binding signal retest – biochemical, single concentration, multiplex bead flow cytometry, confirmation; shares compounds with MEKK3 PB1 HTS; percent response, % at 10 µM; Alexa488-MEK5 binding to MEKK2 mutant; 5,900 compounds, 2% hits; AID 1893, 2009; in the data active means percent response mostly above about 71%, no sharp cut-off; inactive means mostly below about 38%;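 further: higher means compound restores mutant binding toward wildtype level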
# MEKK3 confirm – MEKK3 wild-type PB1 binding to MEK5, inhibitors, confirmation, biochemical, bead multiplex flow cytometry, single concentration, wildtype; shares compounds with MEKK3 PB1 HTS; Alexa488-MEK5 binding to MEKK3; stronger effect = lower value; binding response (% of control), % at 10 µM; 5,900 compounds, 1.8% hits; AID 1894, 2009;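 active means binding response below 72% of control, or above a set upper limit, though filed actives all read lower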;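 further: 100% = DMSO only wells and 0% = binding blocked by excess unlabeled MEK5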
# The depositor's hits bear a star; · = no result shown; [ ] = dose if it differs, or a comment.
SMILES,MEKK3 PB1 HTS,MEKK2 mut-MEK5,Arrestin-AP2 inh,MEKK2wt PB1 HTS,MEKK2wt confirm,MEKK2mut confirm,MEKK3 confirm
Cc1ccc(C(=O)N/N=C2\CCc3ccccc32)c(C)c1,141*,1,17,110,107,0,105
Cc1c(CCOC(=O)C23CC4(C)CC(C)(CC(C)(C4)C2)C3)sc[n+]1CC(=O)c1ccccc1,98,23,-5,158*,154,17,106
COc1ccc([C@H]2C(C(=O)O)=C[C@@H](C(C)(C)C)N2S(=O)(=O)c2ccccc2)cc1,·,·,9,·,·,·,·
CC1(C)CC(NC(=O)Cc2ccccc2[N+](=O)[O-])CC(C)(C)N1,142*,1,-2,108,102,7,100
COc1ccc(-n2nc3c(c2NC(=O)c2ccc(S(=O)(=O)N4CCOCC4)cc2)CS(=O)(=O)C3)cc1,99,-7,-13,93,·,·,·
CCN(CC)C(=O)CSc1nnnn1-c1ccc(F)c(Cl)c1,107,-4,-11,100,·,·,·
CCc1cc(C(=O)N=Nc2c(O)[nH]c3c(Br)cc(Br)cc23)c2ccccc2n1,139*,0,39,106,87,-6,100
CCN(CC)CCN(Cc1cc2cc(C)c(C)cc2[nH]c1=O)C(=S)NCc1ccco1,78,-14,-3,86,·,·,·
COc1ccc(/C=C/C(=O)Oc2ccc(/C=N/NC(=O)c3ccccc3)cc2)cc1OC,138*,0,3,102,94,-9,94
Fc1c(F)c(F)c(SCn2cc(Br)cn2)c(F)c1F,·,·,-3,·,·,·,·
COc1cc2c(C(=O)NCCCOC(C)C)cn(CC(C)C)c(=O)c2cc1OC,81*[inhibitor],-3,-8,87,99,2,103
O=C(CSc1n[nH]c(=O)[nH]c1=O)c1cccc([N+](=O)[O-])c1,103,-2,-8,99,·,·,·
Cc1ccc(-n2cc(CN(C)CCc3cn[nH]c3)c(-c3cccc(C)c3)n2)cc1,100,47,·,158*,119,8,107
Cc1cccc(C(=O)OCC(=O)c2c(N)n(CC(C)C)c(=O)n(C)c2=O)c1[N+](=O)[O-],·,·,-9,·,·,·,·
CCOc1ccc(C(=O)Nc2ccccc2CC)cc1[N+](=O)[O-],50*[inhibitor],-2,9,87,94,-26,89
O=c1[nH]c2ccccc2n2cnnc12,147*,6,0,126,100,6,105
Cc1ccc(S(=O)(=O)N2CCN(C(=O)COC(=O)c3cnc(C)cn3)CC2)c(C)c1,·,·,32,·,·,·,·
COc1ccc(-c2nn(-c3ccccc3)cc2C(=O)OCC(=O)c2ccc(C)c([N+](=O)[O-])c2)cc1,102,4,-1,104,·,·,·
O=C(/C=C/c1ccc(S(=O)(=O)N2CCOCC2)cc1)NCc1ccccc1F,·,·,12,·,·,·,·
CC(C)(C)c1ccc(-c2nc3n(c(=O)c2C#N)CCS3)cc1,97,-6,1,96,·,·,·
CCN1C(=O)C(CC(=O)Nc2ccc(F)cc2)N(Cc2ccco2)C1=S (stereo not given),104,3,24,99,·,·,·
O=C(N/N=C/c1ccc(OC(=O)c2ccccc2)cc1)c1cccc(O)c1,137*,0,51,113,92,0,101
CCNC(=S)N1CCn2cccc2C1c1ccc(F)cc1 (stereo not given),96,-3,-6,97,·,·,·
